This passage reports MIC results from ChEMBL document CHEMBL1208661, “Synthesis, characterization, in vitro and molecular docking studies of new 2,5-dichloro thienyl substituted thiazole derivatives for antimicrobial properties” (2010).

Structures are written as SMILES. In brackets after ≈: the same amount, converted by molar mass. Activity calls are given as the source filed them. The calls are words filed in the database; no cut-off is given here.

The subject of one assay is Staphylococcus aureus. As to the kind of experiment: Antibacterial activity against Staphylococcus aureus Smith after 24 hrs by disc diffusion method. Type of assay: functional. In short, it runs like this: (§1)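 Paper discs (6.25 mm, Whatman No. 1) were dry-heat sterilized at 140 °C for 1 h. Test compounds were made up at different concentrations in dimethylformamide and loaded onto batches of 100 discs, using 1 ml holding 100 times the per-disc amount. Discs were placed in triplicate on nutrient agar seeded with fresh bacteria.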
A general note: In agar diffusion tests the substance spreads into inoculated agar from a disc or well.

The subject of assay [1] is Aspergillus fumigatus. Kind of assay: Antifungal activity against Aspergillus fumigatus NCIM 902 after 3 to 4 days by serial plate dilution method. In kind it is functional. In short, it runs like this: (§2)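 Sabouraud agar was used (peptone, D-glucose and agar in water, pH 5.7). Plates were lawned with a saline spore suspension and dried at 37 °C for 1 h. Wells were punched in the agar and filled with compound in DMSO, with a DMSO solvent control. Plates were run in triplicate at 37 °C for 3–4 days.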

The next assay relates to Pseudomonas aeruginosa. As to the kind of experiment: Antibacterial activity against Pseudomonas aeruginosa after 24 hrs by disc diffusion method. Type of assay: functional. In short, it runs like this:
as §1

Assay [2] concerns Talaromyces marneffei. Kind of assay: Antifungal activity against recultured Penicillium marneffei after 3 to 4 days by serial plate dilution method. Type of assay: functional. In short, it runs like this: as §2
Assay [3] relates to Trichophyton mentagrophytes. As to the kind of experiment: Antifungal activity against recultured Trichophyton mentagrophytes after 3 to 4 days by serial plate dilution method. Type of assay: functional. In short, it runs like this: as §2
In another assay the test system is Escherichia coli. Kind of assay: Antibacterial activity against Escherichia coli after 24 hrs by disc diffusion method. In kind it is functional. In short, it runs like this:
as §1

For assay [4], the system named is Aspergillus flavus. Kind of assay: Antifungal activity against Aspergillus flavus NCIM 524 after 3 to 4 days by serial plate dilution method. In kind it is functional. In short, it runs like this: as §2
Another assay has as its system Klebsiella pneumoniae. As to the kind of experiment: Antibacterial activity against Klebsiella pneumoniae after 24 hrs by disc diffusion method. In kind it is functional. In short, it runs like this: as §1
Assay [5] concerns Aspergillus fumigatus. Kind of assay: Antifungal activity against Aspergillus fumigatus NCIM 902 at 10 ug/ml after 3 to 4 days by serial plate dilution method. In kind it is functional, organism-based. In short, it runs like this: as §2
Assay [6] deals with Trichophyton mentagrophytes. As to the kind of experiment: Antifungal activity against recultured Trichophyton mentagrophytes at 10 ug/ml after 3 to 4 days by serial plate dilution method. In kind it is functional, organism-based. In short, it runs like this: as §2
Assay [7] has as its system Talaromyces marneffei. As to the kind of experiment: Antifungal activity against recultured Penicillium marneffei at 10 ug/ml after 3 to 4 days by serial plate dilution method. Type of assay: functional, organism-based. In short, it runs like this:
as §2

For assay [8], the system named is Aspergillus flavus. Kind of assay: Antifungal activity against Aspergillus flavus NCIM 524 at 10 ug/ml after 3 to 4 days by serial plate dilution method. Type of assay: functional, organism-based. In short, it runs like this: as §2

As to `Nc1nc(-c2cc(Cl)sc2Cl)cs1`, the MIC (commonly the lowest concentration that inhibits growth of the organism) is 6.25 µg/mL (≈ 24.9 µM) against Staphylococcus aureus; 6.25 µg/mL (≈ 24.9 µM) in the assay on Aspergillus fumigatus [1]; 12.5 µg/mL (≈ 49.8 µM) against Pseudomonas aeruginosa; 12.5 µg/mL (≈ 49.8 µM) against Talaromyces marneffei [2]; 12.5 µg/mL (≈ 49.8 µM) in assay [3]; 6.25 µg/mL (≈ 24.9 µM) against Escherichia coli. Besides, the MIC was 6.25 µg/mL (≈ 24.9 µM) in the assay on Aspergillus flavus [4] and 12.5 µg/mL (≈ 49.8 µM) against Klebsiella pneumoniae.

As to `Clc1cc(-c2csc(-c3cccc4cccnc34)n2)c(Cl)s1`, the minimum inhibitory concentration (MIC) with Staphylococcus aureus was found to be 6.25 µg/mL (≈ 17.2 µM); with Aspergillus fumigatus [1] it was 12.5 µg/mL (≈ 34.4 µM); against Pseudomonas aeruginosa it was 12.5 µg/mL (≈ 34.4 µM); in the assay with Talaromyces marneffei [2], 6.25 µg/mL (≈ 17.2 µM); in [3], 6.25 µg/mL (≈ 17.2 µM); in the assay on Escherichia coli it was 12.5 µg/mL (≈ 34.4 µM). The MIC with Aspergillus flavus [4] and against Klebsiella pneumoniae was 6.25 µg/mL (≈ 17.2 µM) each time.

For the compound `COc1ccccc1-c1nc(-c2cc(Cl)sc2Cl)cs1`, the MIC was determined as 6.25 µg/mL (≈ 18.3 µM) in the assay with Staphylococcus aureus; 12.5 µg/mL (≈ 36.5 µM) in the assay on Pseudomonas aeruginosa; 12.5 µg/mL (≈ 36.5 µM) against Talaromyces marneffei [2]; 12.5 µg/mL (≈ 36.5 µM) in assay [3]; 6.25 µg/mL (≈ 18.3 µM) against Escherichia coli; 100 µg/mL (≈ 292 µM) against Aspergillus flavus [4]. In the assay on Klebsiella pneumoniae, the MIC came out at 100 µg/mL (≈ 292 µM). In addition, the MIC result in the assay on Aspergillus fumigatus [5] is “inactive”.

As to `Clc1cc(-c2csc(-c3cccnc3)n2)c(Cl)s1`, the MIC with Staphylococcus aureus and against Pseudomonas aeruginosa was 100 µg/mL (≈ 319 µM) each time. The MIC entry (in the assay on Aspergillus fumigatus [5]; in assay [6]; with Escherichia coli; with Klebsiella pneumoniae; in the assay on Talaromyces marneffei [7]; with Aspergillus flavus [8]) was “inactive” in each case.

With `C[C@@H]1[C@H](O)[C@@H](C)/C=C/C=C/C=C/C=C/C=C/C=C/C=C/[C@H](O[C@@H]2O[C@H](C)[C@@H](O)[C@H](N)[C@@H]2O)C[C@@H]2O[C@](O)(C[C@@H](O)C[C@@H](O)[C@H](O)CC[C@@H](O)C[C@@H](O)CC(=O)O[C@H]1C)C[C@H](O)[C@H]2C(=O)O` [AMPHOTERICIN B], the MIC (in the assay with Aspergillus fumigatus [1]; against Talaromyces marneffei [2]; in assay [3]; against Aspergillus flavus [4]) was less than 6.25 µg/mL throughout.

Turning to `Fc1ccccc1-c1nc(-c2cc(Cl)sc2Cl)cs1`, in the assay with Staphylococcus aureus, the minimum inhibitory concentration (MIC) is 100 µg/mL (≈ 303 µM). Moreover, the MIC entry (with Aspergillus fumigatus [5]; in assay [6]; in the assay on Pseudomonas aeruginosa; in the assay on Escherichia coli; in the assay with Klebsiella pneumoniae; with Talaromyces marneffei [7]) was “inactive” in each case. The MIC result with Aspergillus flavus [8] was “inactive”.

Turning to `CC1(C)S[C@@H]2[C@H](NC(=O)[C@H](N)c3ccccc3)C(=O)N2[C@H]1C(=O)O` [AMPICILLIN], the minimum inhibitory concentration (MIC) in the assay with Staphylococcus aureus, in the assay on Pseudomonas aeruginosa, in the assay with Escherichia coli and with Klebsiella pneumoniae was less than 6.25 µg/mL throughout.
